Data reported in ChEMBL document CHEMBL3351710, “Synthesis of novel thiadiazolotriazin-4-ones and study of their mosquito-larvicidal and antibacterial properties” (Eur J Med Chem, 2014).
Converted amounts (≈) assume the structure as drawn.

Legend:
[1] = tested on: Anopheles stephensi; experiment: Larvicidal activity against Anopheles stephensi late III or early IV instar larvae assessed as mortality after 24 hrs; type: functional; details: for LC50: Anopheles stephensi, iv, 24 h
Procedure, shortened: (§1)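 25 late III/early IV instar larvae in 250 mL water per beaker, exposed to a range of concentrations; a negative control ran with each set and malathion served as reference insecticide. Mortality was scored after 24 h in triplicate per sample. LC50 with 95% confidence limits was derived by Abbott's formula and log probit analysis.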

[2] = tested on: Anopheles stephensi; experiment: Larvicidal activity against Anopheles stephensi late III or early IV instar larvae assessed as mortality after 24 hrs relative to untreated control; type: functional; procedure, shortened: as §1
[3] = tested on: Bacillus subtilis; experiment: Antibacterial activity against Bacillus subtilis MTCC-441 assessed as zone of inhibition at 1 ug/ml; type: functional; details: read-out: DIZ
Procedure, shortened: (§2)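 Disc diffusion on Nutrient Agar. Strains were first grown on NA for 24 h at 37 °C, then spread as a lawn. Compounds were dissolved in DMSO. Sterile 6 mm discs were saturated with test solution, dried under laminar flow and placed on the inoculated plates. Plates were incubated at 37 °C for 18–24 h, and clear-zone diameters were measured.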

[4] = tested on: Escherichia coli; experiment: Antibacterial activity against Escherichia coli MTCC-725 assessed as zone of inhibition at 10 ug/disc; type: functional; details: read-out: DIZ; procedure, shortened: as §2
[5] = tested on: Bacillus subtilis; experiment: Antibacterial activity against Bacillus subtilis MTCC-441 assessed as zone of inhibition at 10 ug/disc; type: functional; details: read-out: DIZ; procedure, shortened: as §2
[6] = tested on: Staphylococcus aureus; experiment: Antibacterial activity against Staphylococcus aureus MTCC-7443 assessed as zone of inhibition at 10 ug/disc; type: functional; details: read-out: DIZ; procedure, shortened: as §2
[7] = tested on: Aeromonas hydrophila; experiment: Antibacterial activity against Aeromonas hydrophila MTCC-1739 assessed as zone of inhibition at 10 ug/disc; type: functional; details: read-out: DIZ; procedure, shortened: as §2
[8] = tested on: Staphylococcus aureus; experiment: Antibacterial activity against Staphylococcus aureus MTCC-7443 assessed as zone of inhibition at 1 ug/ml; type: functional; details: read-out: DIZ; procedure, shortened: as §2
[9] = tested on: Aeromonas hydrophila; experiment: Antibacterial activity against Aeromonas hydrophila MTCC-1739 assessed as zone of inhibition at 1 ug/ml; type: functional; details: read-out: DIZ; procedure, shortened: as §2
[10] = tested on: Escherichia coli; experiment: Antibacterial activity against Escherichia coli MTCC-725 assessed as zone of inhibition at 1 ug/ml; type: functional; details: read-out: DIZ; procedure, shortened: as §2
[11] = tested on: Mus musculus; experiment: Toxicity in po dosed Swiss albino mouse after 72 hrs; type: organism-based; details: in vivo

Compound	LC90 [1] [µg/mL]	LC50 [1] [µg/mL]	Ratio [2]	zone of inhibition at 1 µg/mL [3] [mm]	zone of inhibition at 10 µg/disc [4] [mm]	zone of inhibition at 10 µg/disc [5] [mm]	zone of inhibition at 10 µg/disc [6] [mm]	zone of inhibition at 10 µg/disc [7] [mm]	zone of inhibition at 1 µg/mL [8] [mm]	zone of inhibition at 1 µg/mL [9] [mm]	zone of inhibition at 1 µg/mL [10] [mm]	MLD [11] [mg/kg]
CC(C)(C)c1nnc2sc(COc3ccc(I)cc3)nn2c1=O	124.77 (≈ 282 µM)	77.5 (≈ 175 µM)	0.11	11.9								
CN[C@@H]1[C@H](O[C@H]2[C@H](O[C@H]3[C@H](O)[C@@H](O)[C@H](N=C(N)N)[C@@H](O)[C@@H]3N=C(N)N)O[C@@H](C)[C@]2(O)C=O)O[C@@H](CO)[C@H](O)[C@H]1O [STREPTOMYCIN]					26.3	33.6	31.5	22.4				
CC(C)(C)c1nnc2sc(COc3ccc(Cl)cc3Cl)nn2c1=O	73.2 (≈ 190 µM)	48.7 (≈ 126 µM)	0.18	12.9					10.8	9.7		
CC(C)(C)c1nnc2sc(COc3ccc(O)cc3)nn2c1=O	32.11 (≈ 96.6 µM)	21.7 (≈ 65.3 µM)	0.4						11.7	10.5	14.3	1360
CC(C)(C)c1nnc2sc(COc3ccccc3[N+](=O)[O-])nn2c1=O	105.04 (≈ 291 µM)	70.5 (≈ 195 µM)	0.12	16.8					19.8	9.6	11.7	
CC(C)(C)c1nnc2sc(COc3ccc(Cl)cc3)nn2c1=O	90.45 (≈ 258 µM)	61.3 (≈ 175 µM)	0.14	11.2						12.5	13.9	
Cc1cccc(C)c1OCc1nn2c(=O)c(C(C)(C)C)nnc2s1	115.2 (≈ 334 µM)	103 (≈ 298 µM)	0.11	9.8						10.4	11.4	
CC(C)(C)c1nnc2sc(COc3cc(Cl)c(Cl)cc3Cl)nn2c1=O	115.05 (≈ 274 µM)	81.6 (≈ 194 µM)	0.11	19.3					22.4	17.5	16.5	
CC(C)(C)c1nnc2sc(COc3ccccc3)nn2c1=O	120.98 (≈ 382 µM)	79.2 (≈ 250 µM)	0.11						12.3		10.9	
CC(=O)c1ccc(OCc2nn3c(=O)c(C(C)(C)C)nnc3s2)cc1	135.9 (≈ 379 µM)	86.6 (≈ 242 µM)	0.1	25.7					18.7	19.3	22.7	1820
CC(C)(C)c1nnc2sc(COc3ccccc3Cl)nn2c1=O	113.57 (≈ 324 µM)	72.8 (≈ 208 µM)	0.12	18.9					16.6	16.5	19.5	
Cc1cc(Cl)ccc1OCc1nn2c(=O)c(C(C)(C)C)nnc2s1	71.45 (≈ 196 µM)	49.3 (≈ 135 µM)	0.17						12.6	19.6	18.9	
COc1ccccc1OCc1nn2c(=O)c(C(C)(C)C)nnc2s1	37.78 (≈ 109 µM)	25.7 (≈ 74.2 µM)	0.34	19.2					21.7	13.9	15.6	
CCOC(=O)CC(SP(=S)(OC)OC)C(=O)OCC (configuration not stated) [MALATHION]	12.01 (≈ 36.4 µM)	8.7 (≈ 26.3 µM)										
Cc1cc(C)c(C)c(OCc2nn3c(=O)c(C(C)(C)C)nnc3s2)c1	45.05 (≈ 126 µM)	39.8 (≈ 111 µM)	0.29	15.6					17.6	15.6	18.9	
CC(C)(C)c1nnc2sc(C(C)(C)Oc3ccc(Cl)cc3)nn2c1=O	87.49 (≈ 231 µM)	55.2 (≈ 146 µM)	0.15	18.4					19.6	22.4	21.1	2260
